Assay [1] can be described thus: inhibitors of TNFa-induced NFkB p65 translocation, primary screen, imaging, HUVEC, MLSMR starter and 10KST1 sets (AID 438;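 active = inhibition above 20% together with a positive visual image hit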;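 note: compound added about 3h40 before a 20 min TNFalpha stimulation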;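 for inhibition: signal is the nuclear over cytoplasmic p65 intensity ratio per well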). The conditions noted are these: HUVEC TNFa-induced p65 nuclear translocation; cell count: measured here: nuclei count (cytotoxicity indicator), at 2.08 µM; inhibition: at 2 µM, stronger effect = higher value, 0% TNFa-plus-vehicle, 100% no-TNFa wells.
Assay [2] can be described thus: inhibitors of mutant huntingtin aggregation, primary screen, imaging, exon1htt(103Q)mCFP cells, high-content imaging (AID 483;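 active = visual image review flags a hit and inhibition of aggregation exceeds 20%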;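 note: compound exposure lasted 3 days before fixation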;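 for nuclei count: percent of the per-plate median nuclei count of sample wells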). The following applies: exon1htt(103Q)mCFP cell line, aggregate imaging, at 2 µM; inhibition of aggregation: stronger effect = higher value; nuclei count: measured here: cell count, toxicity.
A short description of assay [3]: inhibitors of E-selectin induction by TNFa, primary screen, imaging, HUVEC, immunofluorescence, MLSMR starter and 10KST1 sets (AID 487;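 active = visually confirmed hit in the image check and inhibition above 20%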;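 for inhibition: signal is fraction of cell area covered by stained E-selectin grains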;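 for nuclei count: 100% = median nuclei count of all wells on the same plate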). The conditions noted are these: HUVEC TNFalpha-induced E-selectin immunofluorescence imaging, at 2 µM; inhibition: stronger effect = higher value; nuclei count: measured here: cell number, toxicity.
In assay [4] the target is Voltage-gated potassium channel subunit beta-2 (Rattus norvegicus) (UniProt P62483). The experiment in a line: KvBeta enzyme negative modulators, primary screen, biochemical, NADPH fluorescence (AID 622;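 active = fluorescence slope higher than the sample average by over 3 SD, cut at about -0.22 in these data, passing the limit was not always enough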;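 note: slope of raw intensity against log time taken from 70 to 1610 s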). The following applies: recombinant KvBeta, 4-cyanobenzaldehyde reduction, at 10 µM, stronger effect = higher value.
Assay [5] has the same target. Put plainly: KvBeta positive modulators, primary screen, biochemical, NADPH fluorescence (AID 623).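 Note: fluorescence intensity change per second fitted from 20 to 320 s.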 The following applies: Recombinant KvBeta, NADPH fluorescence decrease slope, 10 min; at 10 µM; stronger effect = lower value.
Assay [6] concerns the target Alpha-2C adrenergic receptor (Homo sapiens) (UniProt P18825). Put plainly: modulators of alpha2C/GIRK thallium flux, primary screen, cell-based, HEK293 alpha2C/GIRK1/2 (AID 624;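 active = fluorescence slope after compound addition differing from the mean of all screened samples at 99.7% confidence, in either direction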;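 note: slope of fluorescence ratio to pre-addition baseline per second over 15 to 24 s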). The following applies: thallium flux BTC fluorescence, at 10 µM, actives lie on both sides.
Assay [7] in a line: inhibitors of larval lipid processing in zebrafish, primary screen, whole organism, PED6 fluorescence, gall bladder and intestine (AID 686;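 active = a full or partial loss of lipid-probe fluorescence in the fish gall bladder, intestine or both, judged by eye; inactive = no fluorescence loss, or compound toxic to the fish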;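 note: larvae 5 to 7 days old with five fish per well; signal comes from phospholipase A2 cleavage of quenched PED6 carried via bile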). The conditions noted are these: Zebrafish larvae PED6 lipid processing, fluorescence scoring; screened at 20 µM (by protocol). The method in brief: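 System: live zebrafish larvae aged 5-7 days, whole organism; measure: graded gall bladder and intestinal fluorescence inhibition per well; incubation: overnight exposure; reagent: ingested quenched lipid PED6 at 100 nM; signal: By-eye fluorescence microscopy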

Assay [8] can be described thus: inhibitors of Sendai virus-induced IRF3 signaling, primary screen, TLR/RLR signaling modifier project, cell-based, Sendai virus stimulus, luciferase, 10K MLSCN set (AID 602276;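 active = inhibition at or above 50% at 10 µM; inactive = inhibition below 50%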;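 note: firefly luciferase from ISG56 promoter only with Renilla not read in this screen; 0% = Sendai virus plus DMSO and 100% = medium plus DMSO without virus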). The following applies: HEK293 RL24 IRF3 luciferase reporter, at 10 µM, stronger effect = higher value. A general note: A reporter such as luciferase makes a cellular process visible.
The nature of assay [9]: inhibitors of poly I:C-induced TLR3 signaling, primary screen, cell-based, poly I:C stimulus, luciferase, 10K MLSCN set (AID 602277;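 active = inhibition of the reporter signal at or above 50%; inactive = inhibition below 50%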). The conditions noted are these: HEK293-TLR3 RL24 IRF3 luciferase reporter, at 10 µM, stronger effect = higher value.

The source made the active and inactive calls.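 Rule for the calls, unless noted: active = NADPH fluorescence slope more negative than the mean of all samples by about 3 SD, 99.7% confidence; inactive = the rest.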

Sequence of Voltage-gated potassium channel subunit beta-2 (Rattus norvegicus) (P62483 whole entry, looked up): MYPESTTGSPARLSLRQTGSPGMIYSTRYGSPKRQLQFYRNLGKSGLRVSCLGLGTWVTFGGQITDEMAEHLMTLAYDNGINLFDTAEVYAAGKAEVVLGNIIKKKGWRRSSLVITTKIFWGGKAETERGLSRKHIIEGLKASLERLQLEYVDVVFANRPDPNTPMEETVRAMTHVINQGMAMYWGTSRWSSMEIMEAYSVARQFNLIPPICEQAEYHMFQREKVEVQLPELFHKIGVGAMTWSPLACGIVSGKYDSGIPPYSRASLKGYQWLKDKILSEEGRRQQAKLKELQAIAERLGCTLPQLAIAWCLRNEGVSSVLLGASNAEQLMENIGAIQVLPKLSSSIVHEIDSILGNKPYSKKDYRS
Sequence of Alpha-2C adrenergic receptor (Homo sapiens) (P18825 whole entry, looked up): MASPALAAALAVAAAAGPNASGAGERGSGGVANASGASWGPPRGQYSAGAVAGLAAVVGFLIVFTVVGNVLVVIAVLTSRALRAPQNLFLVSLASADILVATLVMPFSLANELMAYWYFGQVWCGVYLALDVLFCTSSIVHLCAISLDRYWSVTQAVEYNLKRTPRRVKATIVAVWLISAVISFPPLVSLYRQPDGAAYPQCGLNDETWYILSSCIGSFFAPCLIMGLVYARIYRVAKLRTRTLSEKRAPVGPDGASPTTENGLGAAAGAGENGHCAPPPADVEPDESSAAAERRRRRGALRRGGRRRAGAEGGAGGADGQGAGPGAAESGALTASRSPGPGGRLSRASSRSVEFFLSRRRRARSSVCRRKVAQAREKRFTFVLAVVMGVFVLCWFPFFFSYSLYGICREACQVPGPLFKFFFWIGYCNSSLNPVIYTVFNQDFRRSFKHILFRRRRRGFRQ

Take `O=C(Nc1ccccc1C(=O)O)c1cccc(NC(=O)c2ccc(Br)o2)c1`: the cell count in assay [1] worked out at 489. Besides, the inhibition in assay [1] was -9.3% (inactive); in assay [3], -26.5% (inactive); in [8] it was 6.35% (inactive); in assay [9] it was 8.3% (inactive). In addition, the inhibition of aggregation in assay [2] is -2.4% (inactive). The values for the nuclei count in assay [2] and in assay [3] were 99.2% and 161%, respectively. In addition, the fluorescence slope in [4] is -0.441 (inactive). Also, in assay [5], the NADPH fluorescence slope is -4e-05 (inactive). Moreover, the slope in assay [6] was 0.00477 (inactive). Moreover, the compound was classed as inactive in assay [7].

For `CSCCC(NC(=O)CCN1C(=O)c2ccccc2C1=O)C(=O)O` (stereo not drawn), the cell count in [1] turned out to be 366. In addition, the inhibition in assay [1] was 1.8% (inactive); in [3], -76.8% (inactive); in assay [8], 15.7% (inactive); in assay [9], 19.3% (inactive). The inhibition of aggregation in assay [2] was -10.9% (inactive). In addition, the nuclei count turned out to be 99.7% in [2] and 110% in assay [3]. In addition, in assay [4], the fluorescence slope was -0.411 (inactive). Further, the NADPH fluorescence slope in assay [5] is 2e-07 (inactive). In addition, the slope in [6] was 0.00495 (inactive). For the same compound, the compound was called inactive in assay [7].

As for `CSc1nnc(-c2cnccn2)n1Cc1ccccc1`, the cell count in assay [1] worked out at 386. For the same compound, the inhibition in [1] is 2.9% (inactive); in assay [3] it was 5.7% (inactive); in assay [8], -5.1% (inactive); in assay [9], 2.59% (inactive). In addition, the inhibition of aggregation in [2] is -2.6% (inactive). Further, the nuclei count in [2] came to 101%; in [3] it was 121%. Besides, the fluorescence slope in assay [4] is -0.481 (inactive). The NADPH fluorescence slope in [5] was -5.6e-07 (inactive). Moreover, the slope in [6] was 0.00544 (inactive). Moreover, the compound was called inactive in assay [7].

For the compound `CCCCCCC(c1c(C)n(C)n(-c2ccccc2)c1=O)c1c(C)n(C)n(-c2ccccc2)c1=O`, in [1], the cell count was 272. The inhibition in assay [1] is -12.6% (inactive); in assay [3], -39.4% (inactive); in assay [8] it was 7.89% (inactive); in [9] it was 7.24% (inactive). Besides, the inhibition of aggregation in assay [2] was 21% (inactive). Besides, the nuclei count was found to be 59.4% in assay [2] and 102% in [3]. Moreover, the fluorescence slope in assay [4] is -0.407 (inactive). Moreover, in assay [5], the NADPH fluorescence slope was -5e-05 (inactive). For the same compound, the slope in [6] was 0.00514 (inactive). Also, in [7], the compound was called inactive.

As for `CCOC(=O)c1sc(NC(=O)CSc2ncn(-c3ccccc3)n2)nc1C`, the cell count in assay [1] stood at 527. In addition, the inhibition is -6.5% (inactive) in assay [1], -8% (inactive) in [3], 13.7% (inactive) in assay [8] and 13% (inactive) in [9]. In addition, the inhibition of aggregation in assay [2] is 14.5% (inactive). For the same compound, the nuclei count in assay [2] worked out at 102%; in assay [3], 69.6%. The fluorescence slope in [4] is -0.363 (inactive). The NADPH fluorescence slope in [5] is 2.2e-05 (inactive). For the same compound, the slope in assay [6] is 0.00535 (inactive). The call in assay [7] was inactive.

As to `Cc1ccc2nc(/C(C#N)=N/O)[nH]c2c1`, the cell count in assay [1] was determined as 627. The inhibition in assay [1] is -1.7% (inactive); in assay [3], -34.1% (inactive); in assay [8], 6.84% (inactive); in [9], 6.68% (inactive). Further, in assay [2], the inhibition of aggregation was -7.3% (inactive). The nuclei count was determined as 112% in [2] and 119% in [3]. In assay [4], the fluorescence slope is -0.376 (inactive). The NADPH fluorescence slope in [5] is -8.1e-05 (inactive). The slope in assay [6] is 0.00426 (inactive). The compound was called inactive in [7].

`CCN(C(=O)c1ccnc(C(C)(C)C)c1)c1ccccc1`: the cell count in [1] turned out to be 334. Moreover, the inhibition was 4.4% (inactive) in assay [1], -63.1% (inactive) in assay [3], 13.6% (inactive) in assay [8] and 11.3% (inactive) in [9]. In [2], the inhibition of aggregation was -6.8% (inactive). For the same compound, the nuclei count in assay [2] amounted to 99.8%; in assay [3], 128%. For the same compound, the fluorescence slope in [4] is -0.385 (inactive). For the same compound, the NADPH fluorescence slope in assay [5] is -1.8e-05 (inactive). In assay [6], the slope is 0.0045 (inactive). Further, the call in assay [7] was inactive.

As to `OC(CNCCc1ccccc1)c1ccccc1` (stereo not drawn), the cell count in [1] worked out at 586. For the same compound, the inhibition in [1] is 11% (inactive); in assay [3] it was 48.6% (inactive); in assay [8], 11.9% (inactive); in assay [9], 15.7% (inactive). Besides, the inhibition of aggregation in [2] is 14.9% (inactive). Moreover, the nuclei count in [2] is 91.9%; in [3] it was 55.2%. In assay [4], the fluorescence slope was -0.37 (inactive). The NADPH fluorescence slope in assay [5] was -7.3e-05 (inactive). In assay [6], the slope is 0.00466 (inactive). Further, in assay [7], the compound was called inactive.

Consider `COc1ccc(OC)c(NS(=O)(=O)Cc2ccccc2)c1`, for which, in assay [1], the cell count was determined as 356. Also, the inhibition in assay [1] is 6.3% (inactive); in assay [3], -73.7% (inactive); in assay [8] it was 13.9% (inactive); in assay [9] it was 16.5% (inactive). For the same compound, in assay [2], the inhibition of aggregation was -14.8% (inactive). Besides, the values for the nuclei count in [2] and in [3] were 110% and 120%, respectively. Moreover, the fluorescence slope in assay [4] is -0.424 (inactive). In addition, in [5], the NADPH fluorescence slope was -1.8e-05 (inactive). The slope in assay [6] is 0.00242 (inactive). The compound was called inactive in [7].

Take `COc1ccccc1N1CCN(c2cc(N3CCCC3)nc(C)n2)CC1`: in assay [1], the cell count is 310. Also, the inhibition is 7.3% (inactive) in [1], -60.1% (inactive) in assay [3], 3.33% (inactive) in assay [8] and 1.07% (inactive) in assay [9]. In addition, the inhibition of aggregation in [2] was 0% (inactive). The nuclei count in assay [2] amounted to 102%; in assay [3] it was 136%. Moreover, in assay [4], the fluorescence slope is -0.471 (inactive). Besides, the NADPH fluorescence slope in [5] was -7.2e-05 (inactive). The slope in assay [6] is 0.0045 (inactive). For the same compound, the outcome in assay [7] was inactive.

`Cc1nonc1NC(=O)c1ccccc1Br`: the cell count in assay [1] turned out to be 620. Moreover, the inhibition in assay [1] is 9.6% (inactive); in assay [3] it was 52.4% (inactive); in [8], 12% (inactive); in [9] it was 22.4% (inactive). Besides, the inhibition of aggregation in [2] is 28.1% (inactive). Moreover, the nuclei count was 96.4% in [2] and 60% in [3]. The fluorescence slope in assay [4] is -0.346 (inactive). Further, the NADPH fluorescence slope in assay [5] was -5.8e-05 (inactive). Also, in [6], the slope is 0.00524 (inactive). Further, in [7], the outcome was inactive.

Turning to `COC(=O)CCn1nnc(-c2ccc(C)cc2)n1`, the cell count in assay [1] stood at 390. For the same compound, the inhibition in assay [1] was 7.6% (inactive); in assay [3], -24.9% (inactive); in assay [8], 21.3% (inactive); in assay [9], 24.4% (inactive). Also, the inhibition of aggregation in assay [2] is -4.9% (inactive). The nuclei count was 110% in [2] and 108% in assay [3]. Further, the fluorescence slope in assay [4] was -0.341 (inactive). In assay [5], the NADPH fluorescence slope was -4.2e-06 (inactive). For the same compound, the slope in assay [6] is 0.00816 (inactive). The call in [7] was inactive.

Consider `Cc1cc(C(=O)N2CCCc3ccccc32)no1`, for which the cell count in assay [1] amounted to 312. Moreover, the inhibition in assay [1] is -4.5% (inactive); in [3], -10.5% (inactive); in [8] it was -8.74% (inactive); in assay [9], -14.5% (inactive). The inhibition of aggregation in assay [2] is 13% (inactive). Besides, the values for the nuclei count in assay [2] and in assay [3] were 77.3% and 89.2%, respectively. Also, the fluorescence slope in [4] was -0.39 (inactive). For the same compound, the NADPH fluorescence slope in [5] is -4.1e-06 (inactive). Besides, the slope in [6] is 0.00507 (inactive). In addition, the outcome in assay [7] was inactive.

For the compound `O=C(Nc1ccon1)c1cccc(S(=O)(=O)N2CCCC2)c1`, the cell count in assay [1] is 307. Further, the inhibition in [1] was -2.7% (inactive); in assay [3] it was -11.9% (inactive); in [8] it was 13.5% (inactive); in [9], 13.6% (inactive). Besides, in assay [2], the inhibition of aggregation is 21% (inactive). Moreover, the nuclei count came to 86.7% in assay [2] and 102% in assay [3]. Further, the fluorescence slope in assay [4] was -0.374 (inactive). In addition, the NADPH fluorescence slope in assay [5] is -1.7e-05 (inactive). The slope in assay [6] is 0.00556 (inactive). Besides, the call in [7] was inactive.

The inhibition is the change of the read-out against control, counted positive when it falls.
